Source: ChEMBL document CHEMBL4359883, “4(1H)-quinolone derivatives overcome acquired resistance to anti-microtubule agents by targeting the colchicine site of β-tubulin” (Eur J Med Chem, 2019)
pIC50: −log10 of the molar value. Calls of active or inactive are those of the source. The calls are words filed in the database; no cut-off is given here.

Experiments:
MDA-MB-231 = experiment: Antiproliferative activity against human MDA-MB-231 cells assessed as reduction in cell viability after 72 hrs by MTS assay; assay type: functional, cell-based; settings: MDA-MB-231, 72 h
Outline: (§1)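 Cells plated at 2000/well, cultured overnight, then exposed to a range of compound concentrations for 72 h. MTS reagent added for 1–4 h at 37 °C and absorbance read at 490 nm. Cultured in RPMI 1640 or DMEM with 10% heat-inactivated FBS under 5% CO2. Data are the mean of three determinations.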

HCT-116 = experiment: Antiproliferative activity against human HCT116 cells assessed as reduction in cell viability after 72 hrs by MTS assay; assay type: functional, cell-based; settings: HCT-116, 72 h; outline: as §1
BT-549 = experiment: Antiproliferative activity against human BT549 cells assessed as reduction in cell viability after 72 hrs by MTS assay; assay type: functional, cell-based; settings: BT-549, 72 h; outline: as §1
NCI-H1975 [1] = experiment: Cell cycle arrest in human NCI-H1975 cells assessed as increase in cell population at sub-G1 phase after 24 hrs by propidium iodide-staining based flow cytometry; assay type: functional
Outline: (§2)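 Cells treated for 24 h, then trypsinized and fixed overnight in ice-cold 70% ethanol. Stained for 30 min with propidium iodide (10 µg/mL) plus RNase (20 µg/mL), and DNA content measured by flow cytometry. Mean ± SD.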

NCI-H1975 [2] = experiment: Antiproliferative activity against human NCI-H1975 cells assessed as reduction in cell viability after 72 hrs by MTS assay; assay type: functional, cell-based; settings: NCI-H1975, 72 h; outline: as §1
NCI-H1975 [3] = experiment: Induction of cell cycle arrest in human NCI-H1975 cells assessed as accumulation at mitotic phase after 24 hrs by high content imaging analysis; assay type: functional, cell-based
Outline: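 Cells exposed for 24 h, stained for phospho-histone H3 (S10), and imaged by high-content imaging. Mitotic index taken as the fraction of p-HH3-positive cells. Mean ± SD.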

CCRF-CEM = experiment: Antiproliferative activity against human CCRF-CEM cells assessed as reduction in cell viability after 72 hrs by MTS assay; assay type: functional, cell-based; outline: as §1
PC-9 = experiment: Antiproliferative activity against human PC9 cells assessed as reduction in cell viability after 72 hrs by MTS assay; assay type: functional, cell-based; settings: PC-9, 72 h; outline: as §1
[4] = Cytotoxicity against human NHFB cells assessed as reduction in cell viability after 72 hrs by MTS assay; assay type: cell-based
Outline: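 Cells plated at 2000 per well, cultured overnight, then exposed to a range of compound concentrations for 72 h. MTS reagent added, 1–4 h at 37 °C, absorbance read at 490 nm. Mean of three determinations.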

KB = experiment: Antiproliferative activity against human KB cells assessed as reduction in cell viability after 72 hrs by MTS assay; assay type: functional, cell-based; outline: as §1
[5] = Antiproliferative activity against human KBtax cells assessed as reduction in cell viability after 72 hrs by MTS assay; assay type: functional, cell-based; outline: as §1
NCI-H1975 [6] = experiment: Induction of mitotic arrest in human NCI-H1975 cells assessed as cyclin A at 40 to 80 nM after 24 hrs by immunoblotting analysis; assay type: functional, cell-based
CL1-0 [7] = experiment: Induction of apoptosis in human CL1-0 cells assessed as bax protein expression after 24 hrs by immunoblotting analysis; assay type: functional, cell-based
[8] = Antiproliferative activity against human KB/VCR cells assessed as reduction in cell viability after 72 hrs by MTS assay; assay type: functional, cell-based; outline: as §1
NCI-H1975 [9] = experiment: Cell cycle arrest in human NCI-H1975 cells assessed as increase in cell population at G2/M phase after 24 hrs by propidium iodide-staining based flow cytometry; assay type: functional; outline: as §2
[10] = Selectivity index, ratio of IC50 for human KB/VCR cells to IC50 for human KB cells; assay type: functional
[11] = Antiproliferative activity against human CCRF-CEM/VBL cells assessed as reduction in cell viability after 72 hrs by MTS assay; assay type: functional, cell-based; outline: as §1
Hs-578T = experiment: Antiproliferative activity against human Hs578T cells assessed as reduction in cell viability after 72 hrs by MTS assay; assay type: functional, cell-based; outline: as §1
CL1-0 [12] = experiment: Induction of morphological changes in human CL1-0 cells assessed as disruption of mitotic spindle arrangement at 20 nM after 6 hrs by DAPI staining based confocal microscopic analysis; assay type: functional, cell-based
Outline: (§3)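 Cells exposed for 6 h, fixed in 3.7% paraformaldehyde, permeabilized with 0.1% Triton X-100. Stained with anti-α-tubulin (1:1000) overnight at 4 °C, FITC secondary 1 h at 37 °C, nuclei counterstained with DAPI. Imaged by confocal laser scanning microscopy.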

CL1-0 [13] = experiment: Cell cycle arrest in human CL1-0 cells assessed as increase in cell population at G2/M phase after 24 hrs by propidium iodide-staining based flow cytometry; assay type: functional; outline: as §2
[14] = Selectivity index, ratio of IC50 for human CCRF-CEM/VBL cells to IC50 for human CCRF-CEM cells; assay type: functional
[15] = Selectivity index, ratio of IC50 for human KBtax cells to IC50 for human KB cells; assay type: functional
PC-3 = experiment: Antiproliferative activity against human PC3 cells assessed as reduction in cell viability after 72 hrs by MTS assay; assay type: functional, cell-based; settings: PC-3, 72 h; outline: as §1
NCI-H1975 [16] = experiment: Induction of morphological changes in human NCI-H1975 cells assessed as disruption of mitotic spindle arrangement at 40 nM after 6 hrs by DAPI staining based DAPI staining based confocal microscopic analysis; assay type: functional, cell-based; outline: as §3
[17] = Antiproliferative activity against human 37T cells assessed as reduction in cell viability after 72 hrs by MTS assay; assay type: functional, cell-based; outline: as §1
NCI-H1975 [18] = experiment: Antitumour activity against human NCI-H1975 cells xenografted in Balb/c mouse assessed as reduction in tumour size at 8 mg/kg, ip administered 3 times per week and measured on day 25 (reference value: 1749 +/- 234.5 mm3); assay type: functional
[19] = Toxicity in Balb/c mouse xenografted with human KBtax cells assessed as serum ALT level at 8 mg/kg, ip administered 3 times per week and measured after 21 days (reference value: 32.7 +/- 4.8 IU/L); assay type: organism-based; settings: in vivo, 504 h
[20] = Toxicity in Balb/c mouse xenografted with human NCI-H1975 cells assessed as effect on body mass at 4 to 8 mg/kg, ip administered 3 times per week for 21 days; assay type: organism-based; settings: in vivo, 504 h
Outline: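 H1975 tumors grown in right flank of 6-week-old BALB/c nude mice; after establishment, 4 or 8 mg/kg compound dissolved in DMSO, or DMSO alone, given intraperitoneally three times a week. Body mass taken before each dose.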

Homo sapiens = species: Homo sapiens; experiment: Induction of apoptosis in human KBtax cells assessed as cleaved caspase-9 at 30 to 60 nM after 24 hrs by immunoblotting analysis; assay type: functional, cell-based
[21] = Toxicity in Balb/c mouse xenografted with human KBtax cells assessed as serum AST level at 8 mg/kg, ip administered 3 times per week and measured after 21 days (reference value: 94.2 +/- 12.5 IU/L); assay type: organism-based; settings: in vivo, 504 h
[22] = Antitumour activity against human KBtax cells xenografted in Balb/c mouse assessed as reduction in tumour size at 8 mg/kg, ip administered 3 times per week and measured after 21 days (reference value: 1109 +/- 128.3 mm3); assay type: functional
NCI-H1975 [23] = experiment: Induction of apoptosis in human NCI-H1975 cells assessed as PARP cleavage at 25 to 50 nM after 24 hrs by immunoblotting analysis; assay type: functional, cell-based

pIC50 (MDA-MB-231)	pIC50 (BT-549)	pIC50 (NCI-H1975 [2])	pIC50 (CCRF-CEM)	pIC50 (KB)	SMILES	pIC50 [5]	pIC50 [8]	Ratio IC50 [10]	pIC50 [11]	pIC50 (Hs-578T)	Ratio IC50 [14]	Ratio IC50 [15]	pIC50 [17]	other results
7.26	7.48	7.48	7.35	7.43	CCOC(=O)c1ccc2nc(-c3ccccc3)cc(O)c2c1	7.52	7.43	1	7.36	7.39	0.97	0.81	7.47	pIC50 (HCT-116): 7.30; Activity (NCI-H1975 [1]): Dose-dependent effect; Activity (NCI-H1975 [3]): Dose-dependent effect; pIC50 (PC-9): 7.77; pIC50 [4]: < 5.00; Activity (NCI-H1975 [6]): inactive; Activity (CL1-0 [7]): Dose-dependent effect; Activity (NCI-H1975 [9]): Dose-dependent effect; Activity (CL1-0 [12]): Active; Activity (CL1-0 [13]): Dose-dependent effect; pIC50 (PC-3): 7.35; Activity (NCI-H1975 [16]): Active; Activity (NCI-H1975 [18]): 587.2 mm3
7.46	7.68	7.62	7.70	7.47	CCOC(=O)c1ccc2[nH]c(-c3cccc(F)c3)cc(=O)c2c1	7.52	7.46	1	7.80	7.47	0.8	0.88	7.66	Activity [19]: 64 IU/L; Activity [20]: Non-Toxic; Activity (Homo sapiens): Active; Activity [21]: 120.7 IU/L; Activity [22]: 528.4 mm3; Activity (NCI-H1975 [23]): Active
